Measured values as given in ChEMBL document CHEMBL2331542, “Synthesis and in vitro antibacterial activity of quinolone/naphthyridone derivatives containing 3-alkoxyimino-4-(methyl)aminopiperidine scaffolds” (2013).
≈ marks a conversion by molar mass, not a printed value.

Experiments:
Assay type in all cases: functional
[1] = system: Escherichia coli; assay: Antibacterial activity against extended-spectrum beta-lactamase-producing Escherichia coli isolate 12-4
How it was run: (§1)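 MIC determined in vitro by a standard technique and defined as the lowest compound concentration giving complete inhibition of bacterial growth. The Gram-positive and Gram-negative panels were tested alongside gemifloxacin, levofloxacin and ciprofloxacin reference drugs.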

[2] = system: Escherichia coli; assay: Antibacterial activity against extended-spectrum beta-lactamase-producing Escherichia coli isolate 12-2; how it was run: as §1
[3] = system: Escherichia coli; assay: Antibacterial activity against extended-spectrum beta-lactamase-producing Escherichia coli isolate 12-1; how it was run: as §1
[4] = system: Escherichia coli; assay: Antibacterial activity against Escherichia coli isolate 12-5; how it was run: as §1
[5] = system: Escherichia coli; assay: Antibacterial activity against Escherichia coli isolate 12-4; how it was run: as §1
[6] = system: Escherichia coli; assay: Antibacterial activity against Escherichia coli isolate 12-1; how it was run: as §1
[7] = system: Escherichia coli; assay: Antibacterial activity against Escherichia coli ATCC 25922; how it was run: as §1
[8] = system: Streptococcus pneumoniae; assay: Antibacterial activity against Streptococcus pneumoniae isolate 12-5; how it was run: as §1
[9] = system: Streptococcus pneumoniae; assay: Antibacterial activity against Streptococcus pneumoniae isolate 12-2; how it was run: as §1
[10] = system: Staphylococcus epidermidis; assay: Antibacterial activity against methicillin-resistant Staphylococcus epidermidis isolate 12-35
How it was run: (§2)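 MIC determined in vitro by standard techniques, defined as the lowest compound concentration giving complete inhibition of bacterial growth. Gemifloxacin, levofloxacin and ciprofloxacin were tested alongside as reference drugs.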

[11] = system: Staphylococcus epidermidis; assay: Antibacterial activity against methicillin-resistant Staphylococcus epidermidis isolate 12-33; how it was run: as §2
[12] = system: Staphylococcus epidermidis; assay: Antibacterial activity against methicillin-resistant Staphylococcus epidermidis isolate 12-5; how it was run: as §2
[13] = system: Staphylococcus epidermidis; assay: Antibacterial activity against methicillin-sensitive Staphylococcus epidermidis isolate 12-3; how it was run: as §1
[14] = system: Staphylococcus epidermidis; assay: Antibacterial activity against methicillin-sensitive Staphylococcus epidermidis isolate 12-2; how it was run: as §1
[15] = system: Staphylococcus epidermidis; assay: Antibacterial activity against methicillin-sensitive Staphylococcus epidermidis isolate 12-1; how it was run: as §1
[16] = system: Staphylococcus aureus; assay: Antibacterial activity against methicillin-resistant Staphylococcus aureus isolate 12-15; how it was run: as §2
[17] = system: Staphylococcus aureus; assay: Antibacterial activity against methicillin-resistant Staphylococcus aureus isolate 12-13; how it was run: as §2
[18] = system: Staphylococcus aureus; assay: Antibacterial activity against methicillin-resistant Staphylococcus aureus isolate 12-3; how it was run: as §2
[19] = system: Staphylococcus aureus; assay: Antibacterial activity against methicillin-sensitive Staphylococcus aureus isolate 12-10; how it was run: as §1
[20] = system: Staphylococcus aureus; assay: Antibacterial activity against methicillin-sensitive Staphylococcus aureus isolate 12-7; how it was run: as §1
[21] = system: Staphylococcus aureus; assay: Antibacterial activity against methicillin-sensitive Staphylococcus aureus isolate 12-6; how it was run: as §1
[22] = system: Staphylococcus aureus; assay: Antibacterial activity against Staphylococcus aureus […]; how it was run: as §1
[23] = system: Pseudomonas aeruginosa; assay: Antibacterial activity against Pseudomonas aeruginosa isolate 12-2; how it was run: as §1
[24] = system: Pseudomonas aeruginosa; assay: Antibacterial activity against Pseudomonas aeruginosa isolate 12-1; how it was run: as §1
[25] = system: Pseudomonas aeruginosa; assay: Antibacterial activity against Pseudomonas aeruginosa ATCC 27853; how it was run: as §1
[26] = system: Klebsiella pneumoniae; assay: Antibacterial activity against extended-spectrum beta-lactamase-producing Klebsiella pneumoniae isolate 12-4; how it was run: as §1
[27] = system: Klebsiella pneumoniae; assay: Antibacterial activity against extended-spectrum beta-lactamase-producing Klebsiella pneumoniae isolate 12-2; how it was run: as §1
[28] = system: Klebsiella pneumoniae; assay: Antibacterial activity against extended-spectrum beta-lactamase-producing Klebsiella pneumoniae isolate 12-1; how it was run: as §1
[29] = system: Klebsiella pneumoniae; assay: Antibacterial activity against Klebsiella pneumoniae isolate 12-4; how it was run: as §1
[30] = system: Klebsiella pneumoniae; assay: Antibacterial activity against Klebsiella pneumoniae isolate 12-2; how it was run: as §1
[31] = system: Klebsiella pneumoniae; assay: Antibacterial activity against Klebsiella pneumoniae isolate 12-1; how it was run: as §1

Compound | MIC [1] | MIC [2] | MIC [3] | MIC [4] | MIC [5] | MIC [6] | MIC [7] | MIC [8] | MIC [9] | MIC [10] | MIC [11] | MIC [12] | MIC [13] | MIC [14] | MIC [15] | MIC [16] | MIC [17] | MIC [18] | MIC [19] | MIC [20] | other results
CCO/N=C1\CN(c2c(F)cc3c(=O)c(C(=O)O)cn4c3c2OC[C@@H]4C)CCC1NC (stereo partly drawn) | 64 µg/mL (≈ 148 µM) | > 128 µg/mL | > 128 µg/mL | > 128 µg/mL | > 128 µg/mL | 4 µg/mL (≈ 9.25 µM) | 16 µg/mL (≈ 37 µM) | 8 µg/mL (≈ 18.5 µM) | 1 µg/mL (≈ 2.31 µM) | 0.5 µg/mL (≈ 1.16 µM) | 8 µg/mL (≈ 18.5 µM) | 0.5 µg/mL (≈ 1.16 µM) | 0.5 µg/mL (≈ 1.16 µM) | 2 µg/mL (≈ 4.62 µM) | 0.5 µg/mL (≈ 1.16 µM) | 1 µg/mL (≈ 2.31 µM) | 1 µg/mL (≈ 2.31 µM) | 1 µg/mL (≈ 2.31 µM) | > 128 µg/mL | 128 µg/mL (≈ 296 µM) | MIC [21]: 1 µg/mL (≈ 2.31 µM); MIC [22]: 0.5 µg/mL (≈ 1.16 µM); MIC [23]: 8 µg/mL (≈ 18.5 µM); MIC [24]: 16 µg/mL (≈ 37 µM); MIC [25]: 32 µg/mL (≈ 74 µM); MIC [26]: > 128 µg/mL; MIC [27]: 32 µg/mL (≈ 74 µM); MIC [28]: 8 µg/mL (≈ 18.5 µM); MIC [29]: 1 µg/mL (≈ 2.31 µM); MIC [30]: 1 µg/mL (≈ 2.31 µM); MIC [31]: 2 µg/mL (≈ 4.62 µM)
CNC1CCN(c2c(F)cc3c(=O)c(C(=O)O)cn4c3c2OC[C@@H]4C)C/C1=N\OC (stereo partly drawn) | 16 µg/mL (≈ 38.2 µM) | > 128 µg/mL | 128 µg/mL (≈ 306 µM) | 128 µg/mL (≈ 306 µM) | 128 µg/mL (≈ 306 µM) | 8 µg/mL (≈ 19.1 µM) | 0.25 µg/mL (≈ 0.597 µM) | 1 µg/mL (≈ 2.39 µM) | 1 µg/mL (≈ 2.39 µM) | 0.125 µg/mL (≈ 0.299 µM) | < 0.008 µg/mL | 0.125 µg/mL (≈ 0.299 µM) | 0.5 µg/mL (≈ 1.19 µM) | 2 µg/mL (≈ 4.78 µM) | 0.5 µg/mL (≈ 1.19 µM) | 1 µg/mL (≈ 2.39 µM) | 1 µg/mL (≈ 2.39 µM) | 1 µg/mL (≈ 2.39 µM) | 0.25 µg/mL (≈ 0.597 µM) | 1 µg/mL (≈ 2.39 µM) | MIC [21]: 0.25 µg/mL (≈ 0.597 µM); MIC [22]: 0.25 µg/mL (≈ 0.597 µM); MIC [23]: 8 µg/mL (≈ 19.1 µM); MIC [24]: 8 µg/mL (≈ 19.1 µM); MIC [25]: 4 µg/mL (≈ 9.56 µM); MIC [26]: 0.5 µg/mL (≈ 1.19 µM); MIC [27]: 16 µg/mL (≈ 38.2 µM); MIC [28]: 16 µg/mL (≈ 38.2 µM); MIC [29]: 0.5 µg/mL (≈ 1.19 µM); MIC [30]: 1 µg/mL (≈ 2.39 µM); MIC [31]: 1 µg/mL (≈ 2.39 µM)
CNC1CCN(c2c(F)cc3c(=O)c(C(=O)O)cn(C4CC4)c3c2F)C/C1=N\OC (stereo not drawn) | 128 µg/mL (≈ 304 µM) | > 128 µg/mL | > 128 µg/mL | > 128 µg/mL | > 128 µg/mL | 2 µg/mL (≈ 4.76 µM) | 0.03 µg/mL (≈ 0.0714 µM) | 0.06 µg/mL (≈ 0.143 µM) | 0.06 µg/mL (≈ 0.143 µM) | 0.015 µg/mL (≈ 0.0357 µM) | < 0.008 µg/mL | 0.015 µg/mL (≈ 0.0357 µM) | 0.25 µg/mL (≈ 0.595 µM) | 0.5 µg/mL (≈ 1.19 µM) | 0.25 µg/mL (≈ 0.595 µM) | 0.06 µg/mL (≈ 0.143 µM) | 0.06 µg/mL (≈ 0.143 µM) | 0.06 µg/mL (≈ 0.143 µM) | 0.03 µg/mL (≈ 0.0714 µM) | 0.06 µg/mL (≈ 0.143 µM) | MIC [21]: 0.03 µg/mL (≈ 0.0714 µM); MIC [22]: 0.25 µg/mL (≈ 0.595 µM); MIC [23]: 8 µg/mL (≈ 19 µM); MIC [24]: 8 µg/mL (≈ 19 µM); MIC [25]: 4 µg/mL (≈ 9.51 µM); MIC [26]: 0.5 µg/mL (≈ 1.19 µM); MIC [27]: 8 µg/mL (≈ 19 µM); MIC [28]: 8 µg/mL (≈ 19 µM); MIC [29]: 0.5 µg/mL (≈ 1.19 µM); MIC [30]: 0.5 µg/mL (≈ 1.19 µM); MIC [31]: 0.5 µg/mL (≈ 1.19 µM)
